In experiment [1] the test system is U-937. Put plainly: Cell cycle arrest in human U937 cells assessed as decrease in S-phase population after 24 hrs by propidium iodide staining-based flow cytometric analysis in presence of MEK inhibitor PD184352. The class given is functional. An outline of the steps:
(§1)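 Cells cultured in RPMI 1640 with 10% FBS and treated 24 h at the indicated concentrations. Stained with propidium iodide for 4 h at 4 °C in the dark. Flow cytometry gave the percentage of cells in G₀/G₁, S, G₂/M and sub-G₁ phases.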
A general note: In flow cytometry, cells or beads pass a laser one at a time.

For experiment [2], the system named is U-937. The experiment is described as follows: Cell cycle arrest in human U937 cells assessed as accumulation at G2/M-phase after 24 hrs by propidium iodide staining-based flow cytometric analysis in presence of MEK inhibitor PD184352. The class given is functional. The method in brief: as §1
In experiment [3] the test system is U-937. The experiment is described as follows: Growth inhibition of human U937 cells after 24 hrs by MTS assay. Format: functional, cell-based. The following applies: U-937, 24 h. The method in brief: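 Cells in RPMI 1640 with 10% heat-inactivated FBS, seeded 2 × 10⁴ cells/well and exposed 24 h. MTS reagent added, then 1 h further incubation at 37 °C, 5% CO₂. Formazan absorbance read at 490 nm. Viability expressed as percentage of untreated controls.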
In general terms: Tetrazolium dyes change colour on reduction, which living cells bring about.

Experiment [4] concerns the target RAF proto-oncogene serine/threonine-protein kinase (Homo sapiens) (UniProt P04049). The experiment is described as follows: Inhibition of raf-mediated ERK phosphorylation in human U937 cells at 0.3 to 30 uM after 1 hr by Western blot analysis. The following applies: U-937. The class given is cell-based. An outline of the steps:
(§2)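 Cells in RPMI 1640 with 10% heat-inactivated FBS, 37 °C, 5% CO2; treated in growing medium (DU145 24 h; U937 1 h at 5 × 10⁵/mL). Lysed by sonication in SDS sample buffer with protease inhibitors plus 1 mM orthovanadate and pyrophosphate, boiled 5 min. Blots blocked in 5% milk, primary antibodies 1:1000 overnight at 4 °C, HRP secondary 1:2000, chemiluminescence; α-tubulin loading control.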
(In general: A western blot detects proteins with antibodies after separation by electrophoresis.)

For experiment [5] the target is unchanged. Put plainly: Inhibition of raf-mediated MEK phosphorylation in human U937 cells at 0.3 to 30 uM after 1 hr by Western blot analysis. The class given is cell-based. The following applies: U-937. The method in brief: as §2
Experiment [6] has as its system U-937. The experiment is described as follows: Inhibition of PI3K-mediated Akt phosphorylation in human U937 cells at 0.3 to 30 uM after 1 hr by Western blot analysis. Format: cell-based.
The test system of experiment [7] is U-937. Put plainly: Growth inhibition of human U937 cells at 320 uM after 72 hrs by MTS assay. Format: functional, cell-based. The method in brief:
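U937 cells exposed 72 h, with or without AICA 320 µM, then MTS added. Absorbance read at 490 nm, expressed as percentage of untreated controls. Data are mean percentage viability, n = 6, error bars SEM.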

Each structure is given as a SMILES string. Active and inactive are the calls of the source. The rule behind the calls is not given here.

Chain of RAF proto-oncogene serine/threonine-protein kinase (Homo sapiens) (P04049 whole entry): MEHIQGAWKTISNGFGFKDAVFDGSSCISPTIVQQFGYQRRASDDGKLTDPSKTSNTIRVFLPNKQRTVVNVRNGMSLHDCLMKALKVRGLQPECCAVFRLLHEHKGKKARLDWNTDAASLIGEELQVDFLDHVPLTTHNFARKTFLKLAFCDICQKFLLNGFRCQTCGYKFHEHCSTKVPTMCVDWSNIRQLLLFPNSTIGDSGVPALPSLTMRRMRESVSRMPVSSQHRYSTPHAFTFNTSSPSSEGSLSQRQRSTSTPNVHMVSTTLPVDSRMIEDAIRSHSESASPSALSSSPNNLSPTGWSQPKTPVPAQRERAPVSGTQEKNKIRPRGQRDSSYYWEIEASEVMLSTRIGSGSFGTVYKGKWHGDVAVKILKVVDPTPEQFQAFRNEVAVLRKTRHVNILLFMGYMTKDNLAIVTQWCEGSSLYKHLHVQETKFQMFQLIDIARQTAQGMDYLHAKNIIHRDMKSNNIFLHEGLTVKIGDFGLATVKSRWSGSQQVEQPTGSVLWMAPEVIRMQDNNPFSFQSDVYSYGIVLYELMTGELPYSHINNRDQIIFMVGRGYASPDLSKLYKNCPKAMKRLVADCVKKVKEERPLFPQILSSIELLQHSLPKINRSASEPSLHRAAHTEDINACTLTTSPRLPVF

For the compound `O=C(NOCC1CC1)c1ccc(F)c(F)c1Nc1ccc(I)cc1Cl`, the result in the experiment with U-937 [1] and in the experiment on U-937 [2] was Active. The IC50 is the midpoint of a concentration-inhibition curve. The low end stands for greater potency in that assay, the high end for weaker potency in that assay. In the experiment on U-937 [3], `NCCN1C(=O)c2ccc(Cc3ccccc3)cc2C1=O` displayed a half-maximal inhibitory concentration (IC50) greater than 30 µM. For `NCCN1C(=O)S/C(=C\CCc2ccccc2)C1=O`, the half-inhibitory concentration (IC50) with U-937 [3] is 10.4 µM. For the same compound, the inhibition entry (in experiment [4]; in experiment [5]; with U-937 [6]) was “inactive” throughout. On to `CCOc1ccc(CC/C=C2\SC(=O)N(CCN)C2=O)cc1`, for which the half-maximal inhibitory concentration (IC50) in the experiment with U-937 [3] came to 9.6 µM. The compound `NCCN1C(=O)S/C(=C\CCc2cccc([N+](=O)[O-])c2)C1=O` gave an IC50 in the experiment with U-937 [3] of 24.4 µM. Consider `COc1ccc(CC/C=C2\SC(=O)N(CCN)C2=O)cc1`, for which half-maximal inhibition in the experiment with U-937 [3] (IC50) was put at 9.4 µM. Still for that read-out and setting: the figure for `CCOc1ccccc1CC/C=C1\SC(=O)N(CCN)C1=O` is 11.3 µM; for `NCCN1C(=O)S/C(=C\CCC2CC2)C1=O` it is 14.1 µM.

With `O=C1S/C(=C\CCc2ccccc2)C(=O)N1CCN1CCOCC1`, the IC50 with U-937 [3] was greater than 30 µM. In the experiment with U-937 [3], `NCCN1C(=O)SC(CCCc2ccccc2)C1=O` (racemic) displayed a half-maximal inhibitory concentration (IC50) greater than 30 µM. For the same compound, the inhibition entry (in experiment [4]; in experiment [5]; with U-937 [6]) was “inactive” in each case. Take `NC(=O)c1[nH]cnc1N`: in the experiment on U-937 [7], the “growth inhibition (GI)” value is “inactive”. `O=C(O)CN1C(=O)S/C(=C\CCc2ccccc2)C1=O` came in with a concentration for half-maximal inhibition (IC50) with U-937 [3] greater than 30 µM. In the experiment on U-937 [3], `NCCN1C(=O)S/C(=C\CCc2ccc([N+](=O)[O-])cc2)C1=O` had an IC50 greater than 30 µM. With `O=C1S/C(=C\CCc2ccccc2)C(=O)N1CCO`, the midpoint of inhibition with U-937 [3], the IC50, lay at 11.3 µM.

`CCOc1cccc(CC/C=C2\SC(=O)N(CCN)C2=O)c1` returned an IC50 in the experiment on U-937 [3] of 10 µM. In the case of `NCCN1C(=O)S/C(=C\CCc2ccc(S(N)(=O)=O)cc2)C1=O`, in the experiment with U-937 [3], the IC50 is greater than 30 µM.

Turning to `NCCN1C(=O)S/C(=C\CCc2ccc3[nH]ccc3c2)C1=O`, the 50% inhibitory concentration (IC50) in the experiment on U-937 [3] amounted to 27.7 µM. The same measure, in the same setting: the figure for `NCCN1C(=O)S/C(=C\CCc2cccnc2)C1=O` is greater than 30 µM; for `NCCN1C(=O)S/C(=C\CCc2ccc(Cl)cc2)C1=O` it is 21.2 µM; for `CS(=O)(=O)Nc1ccc(CC/C=C2\SC(=O)N(CCN)C2=O)cc1` it is greater than 30 µM.

In the case of `CC/C=C1\SC(=O)N(CCN)C1=O`, the half-maximal inhibitory concentration (IC50) in the experiment with U-937 [3] was greater than 30 µM. Still for that read-out and setting: the figure for `NCCN1C(=O)S/C(=C\CCc2c[nH]c3ccccc23)C1=O` is 29.5 µM.

Values taken from ChEMBL document CHEMBL1926538, “3,5-Disubstituted-thiazolidine-2,4-dione analogs as anticancer agents: design, synthesis and biological characterization” (Eur J Med Chem, 2012).
